Key:
[1] = Negative inotropic activity in guinea pig right atrium assessed as decrease in developed tension; format: functional, tissue-based; details: Cavia porcellus, Cardiac atrium
[2] = Negative inotropic activity in guinea pig left atrium assessed as decrease in developed tension at 10^-5 M relative to control; format: functional, Cavia porcellus, Cardiac atrium; set-up: scale not given: the % may be the effect or the level left
Aorta [3] = test: Relaxant activity in potassium depolarized guinea pig aortic strips assessed as inhibition of calcium-induced contraction at 10^-4 M relative to control; format: functional, Cavia porcellus; set-up: scale not given: the % may be the effect or the level left
Outline: (§1)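 Guinea pig aortic strips and ileum longitudinal smooth muscle are depolarized with 80 mM K⁺. The read-out is percent inhibition of calcium-induced contraction. Aorta is tested at 10⁻⁴ M and ileum at 10⁻⁵ M.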

[4] = Negative inotropic activity in guinea pig left atrium assessed as decrease in developed tension; format: functional, tissue-based; details: Cavia porcellus, Cardiac atrium
Outline: (§2)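 Isolated guinea pig atria are used, with left atria driven at 1 Hz. Compounds are added cumulatively. EC50 is derived from log concentration−response curves by Litchfield–Wilcoxon probit analysis, n = 6−7. EC50 is not calculated when the maximal effect is below 50%.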

Ileum [5] = test: Relaxant activity in potassium depolarized guinea pig ileum longitudinal smooth muscle assessed as inhibition of calcium-induced contraction at 10^-5 M relative to control; format: functional, Cavia porcellus; set-up: scale not given: the % may be the effect or the level left; outline: as §1
[6] = Negative inotropic activity in guinea pig right atrium assessed as decrease in developed tension at 10^-5 M relative to control; format: functional, Cavia porcellus, Cardiac atrium; set-up: scale not given: the % may be the effect or the level left
Outline: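 The read-out is decrease in developed tension of spontaneously beating isolated guinea pig right atrium at 10⁻⁵ M. It is expressed as percent change from control, n = 7−8.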

Ileum [7] = test: Relaxant activity in potassium depolarized guinea pig ileum longitudinal smooth muscle assessed as inhibition of calcium-induced contraction; format: functional, tissue-based; details: Cavia porcellus
Outline: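 K⁺-depolarized (80 mM) guinea pig ileum longitudinal smooth muscle is used. Calcium-induced contraction is measured with cumulative compound addition.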

[8] = Negative chronotropic activity in guinea pig right atrium assessed as decrease in atrial rate at 10^-4 M relative to control; format: functional, Cavia porcellus, Cardiac atrium; set-up: scale not given: the % may be the effect or the level left
Outline: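 The read-out is decrease in rate of spontaneously beating isolated guinea pig right atrium at 10⁻⁴ M. It is expressed as percent change from control, n = 7−8.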

[9] = Negative chronotropic activity in guinea pig right atrium assessed as decrease in atrial rate at 10^-7 M relative to control; format: functional, Cavia porcellus, Cardiac atrium; set-up: scale not given: the % may be the effect or the level left
Outline: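 Spontaneously beating isolated guinea pig right atrium. Compounds added cumulatively. The decrease in atrial rate is expressed as percent change from control. At each concentration, the difference from control was tested by Student's t-test, with significance at P<0.05. Data are given as mean SEM.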

[10] = Displacement of [3H]-PN200-110 from L-type calcium channel in Hartley guinea pig atrial membrane after 90 mins; format: cell membranes, Cavia porcellus, Cardiac atrium
Outline: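 Guinea pig atrial membranes are labelled at the 1,4-DHP site with (+)-[5-methyl-3H]PN200-110 at 0.5 nM. Competitor is added over 0.001−100 μM from 10⁻² M DMSO stocks diluted in buffer. Results are given as IC50 and Ki, mean ± SEM. Student's t-test is applied with P<0.001.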

Aorta [11] = test: Relaxant activity in potassium depolarized guinea pig aortic strips assessed as inhibition of calcium-induced contraction at 10^-6 M relative to control; format: functional, Cavia porcellus; set-up: scale not given: the % may be the effect or the level left
Outline: (§3)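 Guinea pig aortic strips and ileum longitudinal smooth muscle were depolarized with 80 mM K⁺. Calcium-induced contraction was measured with cumulative compound addition, and inhibition was expressed as percent change from control (n = 6−7). Differences from control at each concentration were tested by Student's t-test, P < 0.05, and data are mean SEM.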

Cavia porcellus [12] = species on record: Cavia porcellus; test: Displacement of [3H]-PN200-110 from L-type calcium channel in Hartley guinea pig ventricular membrane […] after 90 mins relative to control
Ileum [13] = test: Relaxant activity in potassium depolarized guinea pig ileum longitudinal smooth muscle assessed as inhibition of calcium-induced contraction at 5x10'-9 M relative to control; format: functional, Cavia porcellus; set-up: scale not given: the % may be the effect or the level left; outline: as §3
[14] = Displacement of [3H]-PN200-110 from L-type calcium channel dihydropyridine binding site in Wistar rat cortex homogenate after 60 mins by liquid scintillation spectometric analysis; format: tissue-based
Outline: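 Competition binding on rat cortex homogenate with (+)-[5-methyl-3H]PN200-110. Compounds are dissolved in DMSO as 10⁻² M stocks and diluted in buffer. Six displacer concentrations are tested, each in triplicate. IC50 is obtained by −log probit analysis and Ki by the Prusoff method. Values are mean ± SEM of 3−5 separate experiments done in triplicate.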

Rattus norvegicus = species on record: Rattus norvegicus; test: Displacement of [3H]-PN200-110 from L-type calcium channel dihydropyridine binding site in Wistar rat cortex homogenate at 100 uM after 60 mins by liquid scintillation spectometric analysis relative to control; format: tissue-based
Outline: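 Binding on rat cortex homogenate using (+)-[5-methyl-3H]PN200-110. The read-out is percent of maximal radioligand displacement at 100 μM test compound. Compounds are made up as 10⁻² M DMSO stocks and diluted in buffer. Values are from 3−5 separate experiments done in triplicate.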

[15] = Displacement of [3H]-PN200-110 from voltage-gated calcium channel subunit alpha Cav1.2a (unknown origin) expressed in HEK293 cells after 90 mins by liquid scintillation counting analysis; format: cell-based, Homo sapiens
Outline: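 Intact HEK-293 cells stably transfected with a rabbit Cav1.2a (α1c-a) plasmid are used. They are incubated with 0.5 nM (+)-[5-methyl-3H]PN200-110 plus competitor at 0.001−100 μM, from 10⁻² M DMSO stocks diluted in buffer. IC50 values are given as mean ± SEM.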

[16] = Displacement of [3H]-PN200-110 from L-type calcium channel in Hartley guinea pig ventricular membrane […] after 90 mins; set-up: species or system Cavia porcellus
[17] = Negative chronotropic activity in guinea pig right atrium assessed as decrease in atrial rate; format: functional, tissue-based; details: Cavia porcellus, Cardiac atrium; outline: as §2
HEK293 = test: Displacement of [3H]-PN200-110 from voltage-gated calcium channel subunit alpha Cav1.2a (unknown origin) expressed in HEK293 cells at 100 uM after 90 mins by liquid scintillation counting analysis relative to control; format: cell-based; details: Homo sapiens
Cavia porcellus [18] = species on record: Cavia porcellus; test: Displacement of [3H]-PN200-110 from L-type calcium channel in Hartley guinea pig atrial membrane at 100 uM after 90 mins relative to control; format: cell membranes; details: Cardiac atrium
Aorta [19] = test: Relaxant activity in potassium depolarized guinea pig aortic strips assessed as inhibition of calcium-induced contraction at 10^-5 M relative to control; format: functional, Cavia porcellus; set-up: scale not given: the % may be the effect or the level left
Ileum [20] = test: Relaxant activity in potassium depolarized guinea pig ileum longitudinal smooth muscle assessed as inhibition of calcium-induced contraction at 5x10'-7 M relative to control; format: functional, Cavia porcellus; set-up: scale not given: the % may be the effect or the level left
[21] = Negative chronotropic activity in guinea pig right atrium assessed as decrease in atrial rate at 5x10'-6 M relative to control; format: functional, Cavia porcellus, Cardiac atrium; set-up: scale not given: the % may be the effect or the level left
[22] = Negative inotropic activity in guinea pig left atrium assessed as decrease in developed tension at 10^-4 M relative to control; format: functional, Cavia porcellus, Cardiac atrium; set-up: scale not given: the % may be the effect or the level left

Q: What does the source list for `COC(=O)C1=C(C)NC(C)=C(C(=O)OC)C1c1c(-c2c(Cl)csc2Cl)nc2sc(C)cn12`?
A: EC50 [1]: 0.73 µM; Activity [2]: 60%; Activity (Aorta [3]): 31%; EC50 [4]: 0.31 µM; Activity (Ileum [5]): 87%; Activity [6]: 82%; IC50 (Ileum [7]): 3.23 µM; Activity [8]: 22%

Q: What does the source list for `COC(=O)C1=C(C)NC(C)=C(C(=O)OC)C1c1ccccc1[N+](=O)[O-]` [NIFEDIPINE]?
A: Activity [2]: 97%; Activity [9]: 85%; IC50 [10]: 0.0051 µM; Ki [10]: 0.0015 µM; EC50 [4]: 0.26 µM; Activity (Aorta [11]): 82%; %max (Cavia porcellus [12]): 80%; Activity (Ileum [13]): 70%; IC50 [14]: 0.0061 µM; Ki [14]: 0.0019 µM; %max (Rattus norvegicus): 92%; IC50 [15]: 0.086 µM; Ki [15]: 0.032 µM; IC50 [16]: 0.0057 µM; Ki [16]: 0.002 µM; EC50 [17]: 0.039 µM; %max (HEK293): 75%; %max (Cavia porcellus [18]): 72%

Q: With `COC(=O)C1=C(C)NC(C)=C(C(=O)OC)C1c1c(-c2cccs2)nc2sccn12` as the compound, how does the Activity (Aorta [19]) read?
A: 23%

Q: What about the %max (Cavia porcellus [12]) of the same compound?
A: < 50%

Q: And the Activity (Ileum [20])?
A: 91%

Q: What about the Activity [21] of the same compound?
A: 85%

Q: And the Activity [22]?
A: 46%

Q: And the IC50 (Ileum [7])?
A: 0.11 µM

Q: And the IC50 [15]?
A: 2.15 µM

Q: What about the Ki [15] of the same compound?
A: 0.71 µM

Q: And the EC50 [17]?
A: 1.3 µM

Q: What about the %max (HEK293) of the same compound?
A: 50%

Q: And the %max (Cavia porcellus [18])?
A: < 50%

From ChEMBL document CHEMBL2380289, “Ligand based approach to L-type calcium channel by imidazo[2,1-b]thiazole-1,4-dihydropyridines: from heart activity to brain affinity” (J Med Chem, 2013)
